From ChEMBL document CHEMBL1148611, “Selective inhibition of matrix metalloproteinase isozymes and in vivo protection against emphysema by substituted gamma-keto carboxylic acids” (J Med Chem, 2006) come the findings set out here.

Active and inactive are the calls of the source. The rule behind the calls is not given here.

In assay [1] the target is T1, Matrix metalloproteinase-15 (Homo sapiens, UniProt P51511). Briefly: Inhibitory activity against MMP15 upto 50uM.
Target sequence in this assay (P51511 132-669 limits assumed): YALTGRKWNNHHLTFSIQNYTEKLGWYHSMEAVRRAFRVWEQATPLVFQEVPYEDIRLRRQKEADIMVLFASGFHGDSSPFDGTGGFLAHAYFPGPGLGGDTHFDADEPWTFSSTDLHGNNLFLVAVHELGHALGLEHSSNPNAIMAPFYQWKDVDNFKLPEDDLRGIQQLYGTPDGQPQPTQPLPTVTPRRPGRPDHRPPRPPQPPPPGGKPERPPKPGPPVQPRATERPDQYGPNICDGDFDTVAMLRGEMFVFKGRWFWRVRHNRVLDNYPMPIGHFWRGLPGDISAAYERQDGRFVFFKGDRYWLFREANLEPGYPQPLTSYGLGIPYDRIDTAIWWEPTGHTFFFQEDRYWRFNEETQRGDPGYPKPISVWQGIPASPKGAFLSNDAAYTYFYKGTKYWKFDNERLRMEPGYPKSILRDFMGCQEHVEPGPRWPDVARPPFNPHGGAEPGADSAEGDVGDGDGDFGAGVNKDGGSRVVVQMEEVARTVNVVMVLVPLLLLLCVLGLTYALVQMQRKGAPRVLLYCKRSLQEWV
Assay [2] concerns the target Macrophage metalloelastase (Homo sapiens, UniProt P39900). Briefly: Inhibitory activity against MMP12.
The target of assay [3] is T2, Matrix metalloproteinase-16 (Homo sapiens, UniProt P51512). Briefly: Inhibitory activity against MMP16 upto 50uM.
Assay [4] concerns the target T3, Matrix metalloproteinase-14 (Homo sapiens, UniProt P50281). Kind of assay: Inhibitory activity against MMP14 upto 50uM.
For assay [5], the target named is T4, Matrix metalloproteinase-26 (Homo sapiens) (UniProt Q9NRE1).
T4 sequence (whole entry): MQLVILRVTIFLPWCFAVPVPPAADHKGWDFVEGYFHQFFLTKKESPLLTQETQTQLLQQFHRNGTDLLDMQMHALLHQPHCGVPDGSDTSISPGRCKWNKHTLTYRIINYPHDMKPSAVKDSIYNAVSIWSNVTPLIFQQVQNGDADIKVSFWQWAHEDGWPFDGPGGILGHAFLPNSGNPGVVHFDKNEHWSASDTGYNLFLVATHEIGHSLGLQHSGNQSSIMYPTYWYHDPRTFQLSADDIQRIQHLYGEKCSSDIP
Kind of assay: Inhibitory activity against MMP26 upto 50uM.

Assay [6] has as its target T5, Matrix metalloproteinase-9 (Homo sapiens, UniProt P14780). Briefly: Inhibitory activity against MMP9 upto 50uM.
In assay [7] the target is T6, Matrilysin (Homo sapiens) (UniProt P09237).
T6 sequence (whole entry): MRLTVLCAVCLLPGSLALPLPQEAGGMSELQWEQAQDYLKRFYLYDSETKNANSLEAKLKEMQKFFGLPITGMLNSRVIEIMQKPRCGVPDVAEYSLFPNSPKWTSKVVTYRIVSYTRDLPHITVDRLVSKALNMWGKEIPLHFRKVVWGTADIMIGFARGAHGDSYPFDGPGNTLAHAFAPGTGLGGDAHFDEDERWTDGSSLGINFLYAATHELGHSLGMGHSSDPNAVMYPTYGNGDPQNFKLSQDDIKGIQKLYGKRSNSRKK
Briefly: Inhibitory activity against MMP7 upto 50 uM.

Assay [8] concerns the target T7, Interstitial collagenase (Homo sapiens) (UniProt P03956).
T7 sequence (whole entry): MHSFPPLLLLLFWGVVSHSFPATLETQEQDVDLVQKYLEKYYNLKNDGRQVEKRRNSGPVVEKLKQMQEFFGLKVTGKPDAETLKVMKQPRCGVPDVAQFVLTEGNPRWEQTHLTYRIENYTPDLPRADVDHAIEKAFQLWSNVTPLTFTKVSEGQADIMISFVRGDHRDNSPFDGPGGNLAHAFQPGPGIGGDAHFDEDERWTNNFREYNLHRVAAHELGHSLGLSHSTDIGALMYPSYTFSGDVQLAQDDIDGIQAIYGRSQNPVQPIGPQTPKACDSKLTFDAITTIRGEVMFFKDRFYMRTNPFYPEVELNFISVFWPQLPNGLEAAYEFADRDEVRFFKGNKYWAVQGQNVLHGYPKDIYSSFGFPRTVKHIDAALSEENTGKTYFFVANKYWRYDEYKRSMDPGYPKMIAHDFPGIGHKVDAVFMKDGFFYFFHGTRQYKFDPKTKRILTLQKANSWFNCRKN
Briefly: Inhibitory activity against MMP1 upto 50uM.

Assay [9] concerns the target 72 kDa type IV collagenase (Homo sapiens, UniProt P08253). Briefly: Inhibitory activity against MMP2.
In assay [10] the target is T5, Matrix metalloproteinase-9. Kind of assay: Inhibitory activity against MMP9.
The target in assay [11] is T2, Matrix metalloproteinase-16. Briefly: Inhibitory activity against MMP16.
The target of assay [12] is T3, Matrix metalloproteinase-14. Kind of assay: Inhibitory activity against MMP14.
Assay [13] has as its target T8, Matrix metalloproteinase-26 (Homo sapiens, UniProt Q9NRE1).
T8 sequence (Q9NRE1 whole entry): T4 sequence (whole entry)
Briefly: Inhibitory activity against MMP26.

Assay [14] addresses T1, Matrix metalloproteinase-15. Briefly: Inhibitory activity against MMP15.
Target sequence in this assay (P51511 whole entry): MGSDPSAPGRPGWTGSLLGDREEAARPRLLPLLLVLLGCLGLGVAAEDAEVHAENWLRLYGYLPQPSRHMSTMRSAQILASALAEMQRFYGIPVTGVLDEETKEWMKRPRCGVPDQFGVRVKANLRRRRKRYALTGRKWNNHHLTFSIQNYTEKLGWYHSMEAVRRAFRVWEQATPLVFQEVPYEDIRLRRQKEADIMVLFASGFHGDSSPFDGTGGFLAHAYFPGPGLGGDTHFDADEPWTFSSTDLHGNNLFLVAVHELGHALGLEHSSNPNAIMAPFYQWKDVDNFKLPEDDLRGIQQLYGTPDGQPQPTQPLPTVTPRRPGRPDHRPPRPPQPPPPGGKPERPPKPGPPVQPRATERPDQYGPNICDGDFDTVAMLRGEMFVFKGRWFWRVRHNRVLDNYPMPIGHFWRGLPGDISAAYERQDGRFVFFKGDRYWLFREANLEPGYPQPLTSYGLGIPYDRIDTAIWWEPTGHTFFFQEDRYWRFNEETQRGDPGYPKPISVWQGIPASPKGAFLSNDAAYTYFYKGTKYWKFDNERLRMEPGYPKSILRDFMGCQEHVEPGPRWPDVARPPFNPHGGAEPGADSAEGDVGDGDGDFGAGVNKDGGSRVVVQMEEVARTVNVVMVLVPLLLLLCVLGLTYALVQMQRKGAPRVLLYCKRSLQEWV
In assay [15] the test system is Syrian golden hamster. Briefly: Increase in lung weight, lung volumes, relative lung volumes and right ventricular hypertropy in PPE-treated Syrian hamster at 5 mg/kg. The format is functional, organism-based. Further details: dose 5 mg/kg. The settings on record: Mesocricetus auratus, Heart right ventricle. An outline of the steps:
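Male golden Syrian hamsters with PPE-induced emphysema, compared with saline-treated controls, PPE-only animals and compound/saline-treated animals. Read-outs were wet weight of the left lung, lung volume, relative lung volume and right ventricular hypertrophy.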

Assay [16] concerns the target T6, Matrilysin (Homo sapiens). Briefly: Inhibitory activity against MMP7 upto 50uM.

One may read the IC50 as the concentration at which inhibition is half-maximal. A high value points to weaker potency in that assay.

T2 sequence (P51512 whole entry): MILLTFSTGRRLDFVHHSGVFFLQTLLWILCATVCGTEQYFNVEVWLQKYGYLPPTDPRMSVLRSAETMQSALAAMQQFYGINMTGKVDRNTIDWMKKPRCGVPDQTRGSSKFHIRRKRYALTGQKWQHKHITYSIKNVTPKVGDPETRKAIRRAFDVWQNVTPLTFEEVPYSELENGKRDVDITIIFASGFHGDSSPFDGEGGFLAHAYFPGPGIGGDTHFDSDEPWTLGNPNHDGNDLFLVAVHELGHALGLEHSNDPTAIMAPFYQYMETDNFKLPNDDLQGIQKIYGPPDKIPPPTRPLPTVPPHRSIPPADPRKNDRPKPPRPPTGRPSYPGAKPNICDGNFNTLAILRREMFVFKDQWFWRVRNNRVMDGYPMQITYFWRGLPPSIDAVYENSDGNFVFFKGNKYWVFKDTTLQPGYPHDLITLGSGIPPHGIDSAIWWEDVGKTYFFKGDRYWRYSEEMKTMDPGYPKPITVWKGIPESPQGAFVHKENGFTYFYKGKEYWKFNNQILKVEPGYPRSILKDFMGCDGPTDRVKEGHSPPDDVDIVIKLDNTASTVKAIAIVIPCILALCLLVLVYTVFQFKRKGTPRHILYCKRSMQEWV
T5 sequence (P14780 whole entry): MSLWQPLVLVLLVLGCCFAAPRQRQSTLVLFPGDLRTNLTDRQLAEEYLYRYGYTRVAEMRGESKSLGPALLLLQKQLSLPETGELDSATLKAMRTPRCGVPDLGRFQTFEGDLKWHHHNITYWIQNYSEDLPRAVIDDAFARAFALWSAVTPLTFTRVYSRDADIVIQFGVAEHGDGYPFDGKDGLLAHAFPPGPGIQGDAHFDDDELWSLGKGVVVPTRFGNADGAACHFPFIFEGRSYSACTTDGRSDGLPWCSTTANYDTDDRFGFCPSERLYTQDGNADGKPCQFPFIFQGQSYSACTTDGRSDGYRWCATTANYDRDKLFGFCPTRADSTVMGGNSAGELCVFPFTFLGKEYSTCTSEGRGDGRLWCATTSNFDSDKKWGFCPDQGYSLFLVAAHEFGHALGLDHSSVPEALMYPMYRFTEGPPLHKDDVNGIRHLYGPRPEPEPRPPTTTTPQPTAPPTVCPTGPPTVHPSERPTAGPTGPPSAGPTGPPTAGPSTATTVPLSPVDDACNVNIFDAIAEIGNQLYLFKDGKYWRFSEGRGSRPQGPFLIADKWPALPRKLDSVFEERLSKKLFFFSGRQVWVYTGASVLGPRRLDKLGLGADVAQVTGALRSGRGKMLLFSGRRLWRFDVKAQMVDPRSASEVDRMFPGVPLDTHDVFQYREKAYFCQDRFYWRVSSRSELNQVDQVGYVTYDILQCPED
Sequence of 72 kDa type IV collagenase (P08253 whole entry): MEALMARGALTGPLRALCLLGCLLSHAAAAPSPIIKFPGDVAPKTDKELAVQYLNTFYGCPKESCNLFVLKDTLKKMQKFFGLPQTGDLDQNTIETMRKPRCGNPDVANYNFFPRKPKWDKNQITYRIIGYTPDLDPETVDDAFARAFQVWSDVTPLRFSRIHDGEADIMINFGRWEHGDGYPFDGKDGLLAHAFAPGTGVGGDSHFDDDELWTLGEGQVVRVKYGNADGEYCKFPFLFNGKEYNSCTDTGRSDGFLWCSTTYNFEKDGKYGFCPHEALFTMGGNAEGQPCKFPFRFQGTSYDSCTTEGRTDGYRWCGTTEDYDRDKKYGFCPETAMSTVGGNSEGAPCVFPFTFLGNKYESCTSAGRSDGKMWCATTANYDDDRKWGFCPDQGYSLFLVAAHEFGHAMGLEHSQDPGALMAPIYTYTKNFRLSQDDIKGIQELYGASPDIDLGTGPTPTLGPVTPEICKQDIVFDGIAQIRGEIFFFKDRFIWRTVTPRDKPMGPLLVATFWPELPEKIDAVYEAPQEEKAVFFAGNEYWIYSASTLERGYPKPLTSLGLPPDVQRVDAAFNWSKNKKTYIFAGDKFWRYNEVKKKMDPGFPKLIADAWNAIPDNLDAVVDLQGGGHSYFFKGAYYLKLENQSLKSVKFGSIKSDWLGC
Sequence of Macrophage metalloelastase (P39900 whole entry): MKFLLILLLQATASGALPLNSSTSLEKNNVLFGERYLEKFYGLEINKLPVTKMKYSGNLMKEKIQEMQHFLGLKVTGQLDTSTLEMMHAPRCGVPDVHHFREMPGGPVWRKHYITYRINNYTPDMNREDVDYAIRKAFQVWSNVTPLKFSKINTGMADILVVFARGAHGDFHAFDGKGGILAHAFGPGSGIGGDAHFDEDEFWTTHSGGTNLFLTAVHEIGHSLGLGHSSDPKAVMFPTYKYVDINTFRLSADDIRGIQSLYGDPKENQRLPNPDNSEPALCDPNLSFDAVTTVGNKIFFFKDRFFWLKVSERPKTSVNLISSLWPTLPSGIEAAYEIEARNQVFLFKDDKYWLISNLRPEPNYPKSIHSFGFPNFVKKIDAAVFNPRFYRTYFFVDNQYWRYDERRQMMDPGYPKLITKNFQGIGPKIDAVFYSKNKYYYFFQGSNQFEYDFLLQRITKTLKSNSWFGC

For the molecule `CCC(CC(=O)O)C(=O)c1ccc(C#CCOCc2ccccc2)cc1` (stereo unspecified), the outcome in [1], in assay [3], in [4], in assay [5], in [6] and in assay [7] was inactive. Further, the outcome in assay [8] was inactive. The half-maximal inhibitory concentration (IC50) in assay [2] was determined as 7.56 µM; in assay [9], 5.74 µM.
`O=C(O)CC(CC1CCCC1)C(=O)c1ccc(C#Cc2ccccc2)cc1` (stereo unspecified): the half-inhibitory concentration (IC50) in assay [10] is 3.39 µM; in assay [2], 0.32 µM; in assay [9], 1.12 µM.
Turning to `O=C(O)CCC(=O)c1ccc(C#CCO)cc1`, the outcome in [1], in assay [3], in [4], in assay [5], in [6] and in [7] was inactive. The outcome in assay [8] was inactive. Also, the half-maximal inhibitory concentration (IC50) in [2] worked out at 24.7 µM; in [9] it was 15.4 µM.
Turning to `CCCCCCC(CC(=O)O)C(=O)c1ccc(C#Cc2ccccc2)cc1` (stereo unspecified), the half-inhibitory concentration (IC50) in assay [10] is 5.41 µM; in [2] it was 0.45 µM; in [9] it was 1.66 µM.
Consider `CCC(CC(=O)O)C(=O)c1ccc(C#Cc2ccccc2)cc1` (stereo unspecified), for which the IC50 came to 3.6 µM in assay [10]; 32 µM in assay [11]; 0.48 µM in [2]; 30.6 µM in [12]; 18.1 µM in [13]; 13.9 µM in assay [14]. This molecule gave an IC50 in assay [9] of 0.44 µM. Besides, the result in [7] and in [8] was inactive.
As to `O=C(O)CC(Cc1ccc(F)cc1)C(=O)c1ccc(C#Cc2ccccc2)cc1` (stereo unspecified), the IC50 in assay [10] is 10 µM; in [2], 1.14 µM; in assay [9], 3.43 µM.
`CCCCCCCCC#Cc1ccc(C(=O)CCC(=O)O)cc1`: the outcome in [1], in assay [3], in assay [4], in assay [5], in [6] and in assay [7] was inactive. Moreover, in assay [8], the outcome was inactive. The IC50 in assay [2] stood at 12.5 µM; in assay [9], 3.07 µM.
With `O=C(O)CCC(=O)c1ccc(C#CCOCc2ccccc2)cc1`, the result in assay [1], in [3], in assay [4], in [6], in assay [7] and in assay [8] was inactive. Also, the values for the IC50 in [2] and in assay [9] were 25.7 µM and 23.1 µM, respectively.
For `CCCCCCC(CC(=O)O)C(=O)c1ccc(C#Cc2ccc(Cl)cc2)cc1` (stereo unspecified), the 50% inhibitory concentration (IC50) came out at 1.51 µM in assay [10], 0.2 µM in [2] and 0.55 µM in assay [9]. In addition, the outcome in [1], in assay [3], in assay [16], in assay [5], in [7] and in [8] was inactive. For the same molecule, the outcome in [15] was Active.
Consider `O=C(O)CC(Cc1ccccc1)C(=O)c1ccc(C#Cc2ccccc2)cc1` (stereo unspecified), for which the half-inhibitory concentration (IC50) worked out at 9.29 µM in assay [10], 0.6 µM in assay [2] and 2.11 µM in assay [9].
